Values joined by “and” are separate entries in the source; they are usually repeats but may differ in a detail not shown here. Equal entries are not always repeated. The campaign covered roughly 300,000 compounds. About 4,400 (1.5%) were called active.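 How the source made its calls: active means mean inhibition across valid replicates above about 55% (limit read from the data); inconclusive means mean below that limit but half or more replicates reach it; inactive means mean below it, under half of replicates reach it.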 This excerpt belongs to a sample that is enriched for actives. A structure can be active in one record and inactive in another.

This test is described as follows: Trypanosoma cruzi replication blockers in host cells – luminescence, NIH3T3 host cells, primary screen (AID 1885).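 Further: signal also drops with host cell toxicity which is not excluded here; 0% = plate median of DMSO wells and 100% = zero luminescence signal; higher percent means less beta-gal luminescence so fewer parasites.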 Conditions: T. cruzi beta-gal in NIH3T3, luminescence, 90 h; stronger effect = higher value; concentration not given here. The procedure, abridged: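 Assay system: NIH/3T3 host cells with β-galactosidase reporter T. cruzi; input: 5,000 host fibroblasts per well; compound: single 50 nL compound addition per well in DMSO; timing: ≥90 h infection period, 3 h prior cell attachment; measured by: GalScreen β-gal luminescence, detergent lysis, 60 min; evaluation: percent inhibition of parasite-derived β-gal signal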
With `CSc1nccc(NC(=O)c2ccc(C(C)(C)C)cc2)n1`, the inhibition – broadly, the relative decrease from the control value, in per cent – was -6.33% (inactive).
For `CCC(C)(C)n1nnnc1C(c1cccs1)N1CCN(c2nc3ccccc3s2)CC1` (configuration not stated), the inhibition was 66.6% (active).
As to `CCCCOc1ccc(CSC(=N)N)cc1[N+](=O)[O-]`, the inhibition is 38.2% (inactive).
With `CC(=O)N(CCCN(C)C)c1nc2ccc(C)cc2s1` the figure was 57.7% (active); with `O=C(NCCC1=CCCCC1)c1ccc(Cl)c([N+](=O)[O-])c1`, -28% (inactive); with `OC(COCCC12CC3CC(CC(C3)C1)C2)CN1CCCCC1` (configuration not stated), 62% (active).
Take `COc1ccc(CCNC(=O)COC(=O)/C=C/c2cccs2)cc1OC`: the inhibition is -3.17% (inactive).
With `O=c1oc(/C=C/c2ccccc2)nc2ccccc12` the figure was -17.7% (inactive).
On to `O=C(COC(=O)c1ncc(Cl)c(Cl)c1Cl)NCc1cccs1`, for which the inhibition is -17.6% (inactive).
As for `COc1ccc(C2CC(c3ccc(C)cc3)Nc3nc(N)nn32)cc1` (configuration not stated), the figure is 61.3% (active).
As for `CCn1cc(/C=C(\NC(=O)c2ccc(C)cc2)C(=O)NCCN2CCOCC2)c2ccccc21`, the figure is -0.43% (inactive); as for `Cc1nnc(SCC(=O)N/N=C/c2cn(-c3ccccc3)nc2-c2ccc(F)cc2)n1-c1ccccc1`, -11.7% (inactive).
As for `Clc1ccc(-c2cc(-c3ccccn3)on2)c(Cl)c1`, the figure is 14.9% (inactive); as for `CN(C)CCCN(C(=O)c1ccc(S(=O)(=O)N2CCCCCC2)cc1)c1nc2ccc(Br)cc2s1`, 23.2% (inactive); as for `COc1ccc(CN2CCCC(C(=O)c3ccc(Cl)cc3)C2)cc1Cn1cncn1` (configuration not stated), 67.8% (active).
In the case of `c1ccc(NCc2cccc3ccccc23)nc1`, the inhibition is 1.93% (inactive).
As to `COC(=O)C1(C)NC(c2ccc(F)cc2)C2C(=O)N(c3ccccc3)C(=O)C21` (configuration not stated), the inhibition is -17.7% (inactive).
With `O=C(CNC(=O)c1ccccc1Br)NCCSc1ccc(Br)cc1` the figure was -2.64% (inactive); with `COc1ccc(NC(=O)CN(C)C(=O)CC2CCCCC2)cc1`, -3.55% (inactive).
Turning to `COc1cc(C(=O)OCC(=O)N(CC(C)C)C2CCS(=O)(=O)C2)ccc1OCC(C)C` (configuration not stated), the inhibition was 1.65% (inactive).
With `Cc1[nH]nc(-c2ccc(OCc3cnn(-c4ccccc4)c3)cc2O)c1Oc1ccc(Cl)cc1` the figure was 57.6% (active); with `CCOc1ccc(-n2c(SCC(=O)OC)nc3sc4c(c3c2=O)CCN(C)C4)cc1`, 5.98% (inactive); with `CN1CCN(CC(=O)C23CC4CC(CC(C4)C2)C3)CC1`, 56.4% (active).
In the case of `CSc1ncccc1C(=O)N1CCCC(CCC(=O)NCc2ccccc2F)C1` (configuration not stated), the inhibition was 2.43% (inactive).
As for `C=CCc1cc(C)ccc1OCCCn1ccnc1`, the inhibition was 36.6% (inactive).
In the case of `COc1ccc2cc(S(=O)(=O)Nc3ccccn3)ccc2c1`, the inhibition was 4.63% (inactive).
With `COc1ccccc1C(=O)COC(=O)CSCC(=O)Nc1cc(C)on1` the figure was -6.4% (inactive); with `Cc1[nH]c2ccccc2c1CCN(Cc1cccs1)C(=S)NC(C)(C)C`, 26.1% (inactive).
As for `CCCOc1ccc(NC(=O)C2OC3OC(C)(C)OC3C3OC(C)(C)OC23)cc1` (configuration not stated), the figure is 4.62% (inactive).
As for `CCc1c(C)nc2c(-c3ccccc3)c(C)nn2c1Nc1ccc(NC(C)=O)cc1`, the figure is 54.5% (active).
On to `Cc1ccccc1Nc1nc(-c2cccnc2)cs1`, for which the inhibition is 20.2% (inactive).
As for `O=C(CCCCCn1c(=S)[nH]c2cc3c(cc2c1=O)OCO3)N1CCN(c2ccc(F)cc2)CC1`, the figure is 7.91% (inactive); as for `CN=c1scc(-c2cc(OC)ccc2OC)n1/N=C/c1c(C)[nH]c2ccccc12`, 73.4% (active); as for `O=C(Nc1ccc(N2CCCCC2)cc1)c1cc(S(=O)(=O)N2CCOCC2)ccc1F`, 22.8% (inactive).
As to `CC(C)(C)SCCNC(=O)c1cccc([N+](=O)[O-])c1`, the inhibition was -5.13% (inactive).
With `C=CC1=C(C(=O)O)N2C(=O)[C@@H](NC(=O)/C(=N/OCC(=O)O)c3csc(N)n3)[C@H]2SC1`, the inhibition is -7.4% (inactive).
With `CC(NC(=O)CSc1nc2c(cc1C#N)CN(C)CC2)c1ccccc1` (configuration not stated) the figure was 1.88% (inactive).
With `Cc1ccc(C2CC(c3cccc(Br)c3)n3nc(N)nc3N2)cc1` (configuration not stated), the inhibition was 14.7% (inactive).
As for `CCCn1c(C2CCCN2c2nc(-c3ccc(OC)cc3)cs2)nc2ccccc21` (configuration not stated), the inhibition was -7.75% (inactive).
Turning to `COc1cc(C(=O)Nc2oc(-c3ccccc3)c(-c3ccccc3)c2C#N)cc(OC)c1OC`, the inhibition was 12.7% (inactive).
Turning to `COc1ccc2c(CC(=O)OCC(=O)Nc3ccccc3[N+](=O)[O-])coc2c1`, the inhibition was 16.9% (inactive).
As for `O=C(NCc1ccncc1)NC12CC3CC(CC(C3)C1)C2`, the inhibition was -15.8% (inactive).
As for `O=C(c1cc(C(=O)N2CCN(c3ccc(F)cc3)CC2)cc([N+](=O)[O-])c1)N1CCN(c2ccc(F)cc2)CC1`, the figure is 45.8% (inactive).
For `COc1ccc(CCN(C)C(=O)C2CCCN(Cc3ccc(OC)c(OC)c3)C2)cc1OC` (configuration not stated), the inhibition was 66.2% (active) and 34.7% (inactive).
As for `Clc1ccc(C[n+]2cc(-c3ccccc3)n3c2CCC3)cc1`, the figure is 27.8% (inactive); as for `COC(=O)c1cc(-c2cccs2)nc2ccccc12`, 5.51% (inactive); as for `S=C(Nc1ccc(Br)cc1)NC1CCN(Cc2ccccc2)CC1`, 42% (inactive).
Consider `COc1ccccc1N(CC(=O)Nc1ccccc1C(=O)N1CCCC1)S(C)(=O)=O`, for which the inhibition was -3.65% (inactive).
On to `Cc1ccc(C(=O)NNC(=O)C(C)Oc2ccc3ccccc3c2)o1` (configuration not stated), for which the inhibition was -1.31% (inactive).
For `O=S(=O)(NCCS(=O)(=O)N1CCN(c2ccccc2)CC1)c1ccc(F)cc1`, the inhibition is -2.33% (inactive).
Consider `COc1ccc(C(=O)NCC(c2ccco2)N2CCc3ccccc32)cc1OC` (configuration not stated), for which the inhibition is 5.94% (inactive).
As for `CC(=O)Nc1ccc(NC(=O)COc2ncnc3ccccc23)cc1`, the figure is -17.1% (inactive); as for `CN(C)C(CNC(=O)c1cccc(S(=O)(=O)Nc2ccc(Br)cc2)c1)c1ccco1` (configuration not stated), 20.3% (inactive).
Regarding `Cc1c(C(=O)NC(=S)NCc2cccnc2)oc2ccccc12`, the inhibition is 63.2% (active).
As to `O=C(NC1CCCCC1)C1CCC(CNS(=O)(=O)c2ccccc2)CC1` (configuration not stated), the inhibition was -8.43% (inactive).
With `O=S(=O)(Nc1ccc(O)c2ccccc12)c1ccc(OC(F)(F)F)cc1` the figure was 8.4% (inactive); with `CCOC(=O)C1=C(c2ccccc2)N=C2SCC(=O)N2C1c1ccc(O)c(OC)c1` (configuration not stated), -14.5% (inactive).

The values above are taken from PubChem BioAssay AID1885 (Broad Institute, 2009).
